Assay results taken from ChEMBL document CHEMBL3997823, “New homoisoflavonoid analogues protect cells by regulating autophagy” (Bioorg Med Chem Lett, 2017).
Active and inactive are the calls of the source. No cut-off for these calls is given here.

Experiments:
H9c2 [1] = experiment: Cardioprotective activity against H2O2-induced injury in rat H9C2 cells assessed as increase in cell viability preincubated for 24 hrs followed by H2O2 addition measured after 24 hrs by MTT assay
[2] = Cytotoxicity against human SH-SY5Y cells assessed as inhibition of cell growth at 50 uM after 72 hrs by MTT assay relative to control; assay type: cell-based
H9c2 [3] = experiment: Cardioprotective activity against H2O2-induced injury in […] H9C2 cells assessed as increase in cell viability preincubated for 24 hrs followed by H2O2 addition measured after 24 hrs by MTT assay; assay type: functional, cell-based; details: Rattus norvegicus
In short: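 H9c2 cardiomyocytes injured with H2O2; cell viability read-out, with diazoxide as positive control.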

SH-SY5Y [4] = experiment: Neuroprotective activity against MPP+-induced injury in human SH-SY5Y cells assessed as cell viability at 5 uM preincubated for 16 hrs followed by MPP+ addition measured after 8 hrs (reference value: 40.71 to 55.85%); assay type: functional; details: read-out: Activity
SH-SY5Y [5] = experiment: Neuroprotective activity against MPP+-induced injury in human SH-SY5Y cells assessed as cell viability at 50 uM preincubated for 16 hrs followed by MPP+ addition measured after 8 hrs (reference value: 40.71 to 55.85%); assay type: functional; details: read-out: Activity
[6] = Cytotoxicity against human MCF7 cells assessed as inhibition of cell growth at 50 uM after 72 hrs by MTT assay relative to control; assay type: cell-based
SH-SY5Y [7] = experiment: Induction of autophagy in human SH-SY5Y cells transfected with GFP-LC3 at 5 uM by MDC staining-based fluorescence microscopic method; assay type: functional, cell-based
SH-SY5Y [8] = experiment: Induction of autophagy in human SH-SY5Y cells at 12.5 to 50 uM after 24 by MDC staining-based flow cytometric method; assay type: functional, cell-based
In short: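 SH-SY5Y cells were treated with compound for the indicated times, then stained with monodansylcadaverine. The MDC-positive cell ratio was measured by flow cytometry as the quantitative autophagy read-out.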

SMILES | EC50 (H9c2 [1]) [µM] | viability at 5 µM (SH-SY5Y [4]) [%] | viability at 50 µM (SH-SY5Y [5]) [%] | other results
COc1ccc(Cc2coc3cc(O)cc(O)c3c2=O)cc1 | > 100 |  |  | 
O=c1c(Cc2ccc(C(F)(F)F)cc2)coc2cc(O)cc(O)c12 | 12.7 |  |  | 
COc1ccccc1Cc1coc2cccc(O)c2c1=O | > 100 |  |  | 
COc1ccc(Cc2coc3cc(O)ccc3c2=O)cc1 | 32.1 |  |  | 
COc1cc(OC)c(OC)cc1Cc1coc2cc(O)cc(O)c2c1=O |  | 62.1 | 48.4 | inhibition at 72 h, 50 µM [2]: 15.3%; EC50 (H9c2 [3]): 15.7 µM; inhibition at 72 h, 50 µM [6]: 49.5%
COc1ccccc1Cc1coc2cc(O)ccc2c1=O | 12.7 | 38.1 | 37.5 | 
COc1ccc(Cc2coc3cccc(O)c3c2=O)cc1 | > 100 |  |  | 
COc1ccccc1Cc1coc2cc(O)cc(O)c2c1=O | 24.4 |  |  | 
COc1cc(OC)c2c(=O)c(Cc3ccc(C(F)(F)F)cc3)coc2c1 | > 100 |  |  | 
COc1ccc(Cc2coc3cc(O)cc(O)c3c2=O)cc1OC | 12.1 | 60.3 | 60.9 | Activity (SH-SY5Y [7]): Active; Activity (SH-SY5Y [8]): Active
COc1ccc(Cc2coc3cc(OC)cc(OC)c3c2=O)cc1 | > 100 |  |  | 
CCC(=O)Oc1cc(O)c2c(=O)c(Cc3ccc(OC)cc3)coc2c1 | > 100 |  |  | 
COc1ccc(Cc2coc3cc(OC(C)=O)cc(O)c3c2=O)cc1 | > 100 |  |  | 
COc1ccc(Cc2coc3cc(OCCCCCl)cc(O)c3c2=O)cc1 | > 100 |  |  | 
COc1cccc(Cc2coc3cc(O)cc(O)c3c2=O)c1 | > 100 |  |  | 
COc1cc(OC)c2c(=O)c(Cc3cccs3)coc2c1 | 74.3 | 37.8 | 42.2 | 
COc1ccc(Cc2coc3cc(OCC=C(C)C)cc(O)c3c2=O)cc1 | > 100 |  |  | 
COc1ccc(Cc2coc3cc(OCCCl)cc(O)c3c2=O)cc1 | > 100 |  |  | 
COc1ccc(Cc2coc3cc(OC(=O)N(C)C)cc(O)c3c2=O)cc1 | 19.9 | 42.5 | 35.5 | 
COc1cc(OC)c2c(=O)c(Cc3ccc(Cl)c(Cl)c3)coc2c1 | 23.8 | 62.4 | 48.9 | Activity (SH-SY5Y [7]): Active
